Experimental findings from ChEMBL document CHEMBL3102735, “Enhancing the pharmacodynamic profile of a class of selective COX-2 inhibiting nitric oxide donors” (Bioorg Med Chem, 2014) are described below.

In test [1] the test system is Mus musculus. Nature of the test: Analgesic activity in po dosed Swiss albino mouse assessed as reduction of acetic acid-induced writhing measured every 10 mins after 5 mins of administration. Format: functional, organism-based. The procedure, abridged: (§1)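 Male Swiss albino mice (23–25 g), compound given orally in CMC vehicle; writhing induced by 0.6% acetic acid (10 mL/kg) ip. Stretching movements counted for 10 min, starting 5 min after administration; percent reduction versus CMC-treated animals.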
In general terms: Writhing tests count abdominal constrictions after an irritant is injected.

Another test has as its system J774. Nature of the test: Selectivity index, ratio of IC50 for COX-1 to IC50 for COX-2 in mouse J774 cells. The format is cell-based. A digest of the protocol:
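J774 macrophages stimulated 24 h with E. coli LPS (10 µg/mL) to induce COX-2, with or without compound (0.01–10 µM); supernatant PGE2 by RIA. Triplicate wells, three experiments, percent inhibition versus control, IC50 by sigmoidal fit; selectivity as COX-1/COX-2 IC50 ratio.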

The target of test [2] is T1, Prostaglandin G/H synthase 2 (Mus musculus, UniProt Q05769).
T1 sequence (Q05769 whole entry): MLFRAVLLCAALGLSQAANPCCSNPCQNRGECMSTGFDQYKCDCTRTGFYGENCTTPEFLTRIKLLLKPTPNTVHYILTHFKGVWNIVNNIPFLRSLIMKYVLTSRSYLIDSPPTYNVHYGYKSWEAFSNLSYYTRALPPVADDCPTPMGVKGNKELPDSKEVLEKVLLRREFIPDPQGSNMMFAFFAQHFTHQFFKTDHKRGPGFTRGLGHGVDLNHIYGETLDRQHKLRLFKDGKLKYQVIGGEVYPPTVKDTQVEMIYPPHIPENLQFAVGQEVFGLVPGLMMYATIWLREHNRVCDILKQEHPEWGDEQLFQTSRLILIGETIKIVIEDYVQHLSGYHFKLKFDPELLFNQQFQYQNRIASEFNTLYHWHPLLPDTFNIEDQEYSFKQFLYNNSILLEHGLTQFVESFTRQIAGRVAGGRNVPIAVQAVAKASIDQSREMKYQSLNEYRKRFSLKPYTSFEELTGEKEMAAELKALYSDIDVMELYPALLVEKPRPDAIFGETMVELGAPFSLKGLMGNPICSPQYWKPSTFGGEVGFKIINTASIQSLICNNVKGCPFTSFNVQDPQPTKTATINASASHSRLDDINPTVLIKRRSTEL
Put plainly: Inhibition of LPS-induced COX-2 in mouse J774 cells using arachidonic acid as substrate assessed as inhibition of prostaglandin E2 production preincubated for 15 mins followed by substrate addition measured after 30 mins by RIA. The format is cell-based.

Test [3] addresses T2, Prostaglandin G/H synthase 1 (Mus musculus, UniProt P22437).
T2 sequence (P22437 whole entry): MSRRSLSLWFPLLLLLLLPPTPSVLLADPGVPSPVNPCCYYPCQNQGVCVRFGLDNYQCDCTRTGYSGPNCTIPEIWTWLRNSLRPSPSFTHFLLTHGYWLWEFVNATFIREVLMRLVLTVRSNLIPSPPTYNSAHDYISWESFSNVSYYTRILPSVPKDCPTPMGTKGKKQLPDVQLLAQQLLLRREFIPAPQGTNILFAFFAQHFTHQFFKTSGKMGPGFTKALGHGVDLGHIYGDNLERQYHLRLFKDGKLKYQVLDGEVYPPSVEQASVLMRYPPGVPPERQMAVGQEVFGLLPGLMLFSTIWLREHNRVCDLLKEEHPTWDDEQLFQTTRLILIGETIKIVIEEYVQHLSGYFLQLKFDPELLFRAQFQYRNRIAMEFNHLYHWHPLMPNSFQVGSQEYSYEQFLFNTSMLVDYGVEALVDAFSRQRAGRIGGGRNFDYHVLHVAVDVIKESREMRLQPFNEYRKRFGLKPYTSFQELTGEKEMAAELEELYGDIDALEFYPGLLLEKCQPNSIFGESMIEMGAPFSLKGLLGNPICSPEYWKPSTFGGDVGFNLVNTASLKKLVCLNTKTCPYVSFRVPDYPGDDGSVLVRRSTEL
Put plainly: Inhibition of COX-1 in mouse J774 cells using arachidonic acid as substrate assessed as inhibition of prostaglandin E2 production preincubated for 15 mins followed by substrate addition measured after 30 mins by RIA. The format is cell-based. A digest of the protocol: (§2)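 J774 murine macrophages pretreated 15 min with compound (10 µM; lower concentrations 0.01–1 µM where needed), then incubated 30 min at 37 °C with 15 µM arachidonic acid; supernatant PGE2 measured by RIA. Triplicate wells, mean of three experiments of percent inhibition versus control; IC50 by sigmoidal fit.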

The target in test [4] is T3, Prostaglandin G/H synthase 2 (Mus musculus) (UniProt Q05769).
T3 sequence (whole entry): T1 sequence (Q05769 whole entry)
Nature of the test: Inhibition of LPS-induced COX-2 in mouse J774 cells using arachidonic acid as substrate assessed as inhibition of prostaglandin E2 production at 10 uM preincubated for 15 mins followed by substrate addition measured after 30 mins by RIA. The format is cell-based.

The target in test [5] is T4, Prostaglandin G/H synthase 1 (Mus musculus) (UniProt P22437).
T4 sequence (whole entry): T2 sequence (P22437 whole entry)
Nature of the test: Inhibition of COX-1 in mouse J774 cells using arachidonic acid as substrate assessed as inhibition of prostaglandin E2 production at 10 uM preincubated for 15 mins followed by substrate addition measured after 30 mins by RIA. Format: cell-based. The procedure, abridged:
as §2

In test [6] the test system is Mus musculus. Nature of the test: Analgesic activity in Swiss albino mouse assessed as reduction of acetic acid-induced writhing at 3 mg/kg, po measured every 10 mins after 5 mins of administration relative to control. Format: functional. On the set-up: scale not given: the % may be the effect or the level left. A digest of the protocol:
as §1

Test [7] deals with Mus musculus. Nature of the test: Analgesic activity in Swiss albino mouse assessed as reduction of acetic acid-induced writhing at 10 mg/kg, po measured every 10 mins after 5 mins of administration relative to control. Format: functional. On the set-up: scale not given: the % may be the effect or the level left. The procedure, abridged:
as §1

The test system of test [8] is Mus musculus. Put plainly: Analgesic activity in Swiss albino mouse assessed as reduction of acetic acid-induced writhing at 20 mg/kg, po measured every 10 mins after 5 mins of administration relative to control. The format is functional. On the set-up: scale not given: the % may be the effect or the level left. The procedure, abridged:
as §1

Test [9] relates to Thoracic aorta. Put plainly: Ex vivo vasorelaxant activity in Wistar rat endothelium thoracic aortic ring assessed as reduction of KCl-induced contraction at 0.001 uM to 10 uM relative to control. Format: functional. A digest of the protocol:
(§3)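 Endothelium-denuded thoracic aortic rings from male Wistar rats (250–350 g) in oxygenated Tyrode-type buffer at 37 °C, isometric tension recording. Rings precontracted with 30 mM KCl, then 3-fold increasing compound concentrations (1 nM–10 µM) added, also with 1 µM ODQ preincubated. Emax as % of KCl tone; pIC50; mean ± SE of 6–10 experiments.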

Test [10] deals with Thoracic aorta. Nature of the test: Ex vivo vasorelaxant activity in Wistar rat endothelium thoracic aortic ring assessed as reduction of KCl-induced contraction in presence of guanylate cyclase inhibitor ODQ. Format: functional. The procedure, abridged:
as §3

Test [11] deals with Thoracic aorta. Put plainly: Ex vivo vasorelaxant activity in Wistar rat endothelium thoracic aortic ring assessed as reduction of KCl-induced contraction. The format is functional, tissue-based. A digest of the protocol:
as §3

Test [12] relates to Mus musculus. Nature of the test: Analgesic activity in Swiss albino mouse assessed as reduction of acetic acid-induced writhing at 40 mg/kg, po measured every 10 mins after 5 mins of administration relative to control. Format: functional. On the set-up: scale not given: the % may be the effect or the level left. A digest of the protocol:
as §1

Test [13] deals with T5, Prostaglandin G/H synthase 2 (Homo sapiens, UniProt P35354).
T5 sequence (P35354 whole entry): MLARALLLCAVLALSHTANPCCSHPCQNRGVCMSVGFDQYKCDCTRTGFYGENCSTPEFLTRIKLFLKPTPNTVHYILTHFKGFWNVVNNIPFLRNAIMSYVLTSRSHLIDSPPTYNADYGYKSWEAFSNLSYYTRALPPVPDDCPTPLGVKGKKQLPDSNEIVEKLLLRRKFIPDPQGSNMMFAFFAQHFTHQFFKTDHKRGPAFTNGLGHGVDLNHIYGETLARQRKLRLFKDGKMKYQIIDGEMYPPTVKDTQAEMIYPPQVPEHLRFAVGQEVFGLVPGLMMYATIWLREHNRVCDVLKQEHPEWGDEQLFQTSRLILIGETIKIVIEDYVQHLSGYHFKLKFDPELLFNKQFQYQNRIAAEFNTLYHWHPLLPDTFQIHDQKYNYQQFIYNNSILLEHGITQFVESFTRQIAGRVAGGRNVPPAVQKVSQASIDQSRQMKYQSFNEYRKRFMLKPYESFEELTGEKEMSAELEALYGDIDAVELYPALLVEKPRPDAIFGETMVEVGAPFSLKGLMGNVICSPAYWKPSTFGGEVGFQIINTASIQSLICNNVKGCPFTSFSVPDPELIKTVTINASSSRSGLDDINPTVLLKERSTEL
On the set-up: species or system Blood.

The target in test [14] is Prostaglandin G/H synthase 1 (Homo sapiens, UniProt P23219). Nature of the test: Inhibition of COX-1 in human whole blood assessed as thromboxane B2 production by RIA.

Activity calls are given as the source filed them. The calls are words filed in the database; no cut-off is given here.

Prostaglandin G/H synthase 1 (Homo sapiens, UniProt P23219), sequence (P23219 whole entry): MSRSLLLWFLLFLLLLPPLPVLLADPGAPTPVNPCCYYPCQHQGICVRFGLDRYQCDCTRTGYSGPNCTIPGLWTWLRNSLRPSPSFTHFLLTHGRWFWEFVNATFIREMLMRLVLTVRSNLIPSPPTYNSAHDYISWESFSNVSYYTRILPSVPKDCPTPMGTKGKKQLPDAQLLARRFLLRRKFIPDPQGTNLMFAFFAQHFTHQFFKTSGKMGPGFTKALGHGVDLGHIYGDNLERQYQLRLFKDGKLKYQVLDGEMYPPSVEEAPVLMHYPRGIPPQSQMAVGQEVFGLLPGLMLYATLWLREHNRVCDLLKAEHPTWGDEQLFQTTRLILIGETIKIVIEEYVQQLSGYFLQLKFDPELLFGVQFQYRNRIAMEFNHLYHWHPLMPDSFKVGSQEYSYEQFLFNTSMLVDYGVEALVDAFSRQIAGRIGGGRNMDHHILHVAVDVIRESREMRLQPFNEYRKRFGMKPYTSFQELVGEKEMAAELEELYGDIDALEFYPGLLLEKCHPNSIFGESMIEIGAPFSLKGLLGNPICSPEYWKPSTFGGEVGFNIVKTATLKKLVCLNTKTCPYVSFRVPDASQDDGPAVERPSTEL

One may read the IC50 as the point on the concentration scale where inhibition reaches its midpoint. One may read the inhibition as the change of the read-out against control, counted positive when it falls. Consider `Cc1c(CC(=O)NCCCO[N+](=O)[O-])cc(-c2ccc(S(C)(=O)=O)cc2)n1-c1ccc(F)cc1`, for which the Activity result with Mus musculus [1] is “Dose-dependent effect”; in the test with Mus musculus [6], 17%; with Mus musculus [7], 37%; in the test on Mus musculus [8], 37%. The Ratio IC50 with J774 was more than 32. Moreover, the IC50 in [2] was 0.31 µM; in test [3], more than 10 µM. The values for the inhibition in [4] and in test [5] were 100% and 0%, respectively.

As usually defined, the Emax is the maximal effect, on the per cent scale that the assay sets. On to `Cc1c(CC(=O)NCCCO[N+](=O)[O-])cc(-c2ccc(S(C)(=O)=O)cc2)n1-c1cccc(F)c1`, for which the Activity entry in the test on Mus musculus [1] was “Dose-dependent effect”; in the test with Mus musculus [12], 30%; in the test on Mus musculus [7], 0%; in the test on Mus musculus [8] it was 8.6%. Besides, the Emax in the test on Thoracic aorta [9] was found to be 69%. In addition, the result with Thoracic aorta [10] was inactive. Besides, the IC50 with Thoracic aorta [11] is 1.66 µM; in [2], 0.25 µM; in test [3] it was more than 10 µM. Besides, the Ratio IC50 in the test with J774 is more than 40. For the same molecule, the inhibition in test [4] was found to be 100%; in test [5], 0%.

As to `Cc1c(CC(=O)NCCO)cc(-c2ccc(S(C)(=O)=O)cc2)n1-c1ccc(F)cc1`, the values for the IC50 in [13], in test [14] and in test [3] were 1.4 µM, 1.9 µM and more than 10 µM, respectively. Besides, the Activity result in the test with Mus musculus [1] was “Dose-dependent effect”; with Mus musculus [7] it was 37%; with Mus musculus [8] it was 61%. In the test on J774, the Ratio IC50 was more than 33. The results for the inhibition in test [4] and in [5] were 100% and 0%, respectively.
